Measurements as given in ChEMBL document CHEMBL5678802, “Small-molecule p21-activated kinase inhibitor PF-3758309 is a potent inhibitor of oncogenic signaling and tumor growth” (Proc Natl Acad Sci U S A, 2010).
The source made the active and inactive calls. The calls are words filed in the database; no cut-off is given here.

How the values were obtained:
NCI-H716 = test: Antiproliferative activity against human NCI-H716 cells assessed as inhibition of cell proliferation incubated for 3 days by CellTiter-Glo Luminescent Cell Viability Assay; format: functional, cell-based; conditions: NCI-H716, 72 h
In short: (§1)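 Cells of each line were plated in 384-well plates on day 1 and exposed to compound from day 2 for 3 days. On day 5 all medium was aspirated. Viable cell number was read by CellTiter-Glo luminescence, which quantifies cellular ATP.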

NCI-H1581 = test: Antiproliferative activity against human NCI-H1581 cells assessed as inhibition of cell proliferation incubated for 3 days by CellTiter-Glo Luminescent Cell Viability Assay; format: functional, cell-based; conditions: NCI-H1581, 72 h
In short: (§2)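 Cancer cell lines seeded in 384-well plates on day 1; compound added on day 2 and left for 3 days. On day 5 all medium was aspirated, and viable cells were quantified by CellTiter-Glo luminescence, which measures cellular ATP. Dose-dependent effects on proliferation were determined.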

NCI-H82 = test: Antiproliferative activity against human NCI-H82 cells assessed as inhibition of cell proliferation incubated for 3 days by CellTiter-Glo Luminescent Cell Viability Assay; format: functional, cell-based; conditions: NCI-H82, 72 h; in short: as §1
HCC827 = test: Antiproliferative activity against human HCC827 cells assessed as inhibition of cell proliferation incubated for 3 days by CellTiter-Glo Luminescent Cell Viability Assay; format: functional, cell-based; conditions: HCC827, 72 h; in short: as §2
PaTu 8988t = test: Antiproliferative activity against human PaTu 8988t cells assessed as inhibition of cell proliferation incubated for 3 days by CellTiter-Glo Luminescent cell viability assay; format: functional, cell-based; conditions: 72 h; in short: as §1
SW1990 = test: Antiproliferative activity against human SW1990 cells assessed as inhibition of cell proliferation incubated for 3 days by CellTiter-Glo Luminescent Cell Viability Assay; format: functional, cell-based; conditions: SW1990, 72 h; in short: as §1
HuP-T3 = test: Antiproliferative activity against human HuP-T3 cells assessed as inhibition of cell proliferation incubated for 3 days by CellTiter-Glo Luminescent Cell Viability Assay; format: functional, cell-based; conditions: HuP-T3, 72 h; in short: as §2
Hs 766 = test: Antiproliferative activity against human Hs766T cells assessed as inhibition of cell proliferation incubated for 3 days by CellTiter-Glo Luminescent Cell Viability Assay; format: functional, cell-based; conditions: Hs 766, 72 h; in short: as §2
PANC-1 = test: Antiproliferative activity against human PANC-1 cells assessed as inhibition of cell proliferation incubated for 3 days by CellTiter-Glo Luminescent Cell Viability Assay; format: functional, cell-based; conditions: PANC-1, 72 h; in short: as §1
HCC4006 = test: Inhibition of anchorage independent cell growth in human HCC4006 cells incubated for 6 days by Alamar blue reagent based fluorescence plate reader analysis; format: functional; conditions: HCC4006, 144 h
NCI-H1395 = test: Inhibition of anchorage independent cell growth in human NCI-H1395 cells incubated for 6 days by Alamar blue reagent based fluorescence plate reader analysis; format: functional; conditions: NCI-H1395, 144 h
NCI-H2170 = test: Inhibition of anchorage independent cell growth in human NCI-H2170 cells incubated for 6 days by Alamar blue reagent based fluorescence plate reader analysis; format: functional; conditions: NCI-H2170, 144 h
HCC70 = test: Antiproliferative activity against human HCC70 cells assessed as inhibition of cell proliferation incubated for 3 days by CellTiter-Glo Luminescent Cell Viability Assay; format: functional, cell-based; conditions: HCC70, 72 h; in short: as §2
BT-549 = test: Antiproliferative activity against human BT-549 cells assessed as inhibition of cell proliferation incubated for 3 days by CellTiter-Glo Luminescent Cell Viability Assay; format: functional, cell-based; conditions: BT-549, 72 h; in short: as §2
MCF7 = test: Antiproliferative activity against human MCF7 cells assessed as inhibition of cell proliferation incubated for 3 days by CellTiter-Glo Luminescent Cell Viability Assay; format: functional, cell-based; conditions: MCF7, 72 h; in short: as §2
[1] = Cytotoxicity against primary hepatocyte (unknown origin) assessed as inhibition of cell proliferation incubated for 3 days by CellTiter-Glo Luminescent Cell Viability Assay; format: toxicity, cell-based; conditions: primary hepatocytes
[2] = molecular target: Protein kinase C theta type (Homo sapiens, UniProt Q04759); test: Inhibition of human PKCtheta in presence of ATP relative to control; conditions: concentration not given here
[3] = molecular target: T1, Serine/threonine-protein kinase D1 (Homo sapiens, UniProt Q15139); test: Inhibition of human PKCmu assessed as inhibition constant in presence of ATP
T1 sequence (Q15139 whole entry): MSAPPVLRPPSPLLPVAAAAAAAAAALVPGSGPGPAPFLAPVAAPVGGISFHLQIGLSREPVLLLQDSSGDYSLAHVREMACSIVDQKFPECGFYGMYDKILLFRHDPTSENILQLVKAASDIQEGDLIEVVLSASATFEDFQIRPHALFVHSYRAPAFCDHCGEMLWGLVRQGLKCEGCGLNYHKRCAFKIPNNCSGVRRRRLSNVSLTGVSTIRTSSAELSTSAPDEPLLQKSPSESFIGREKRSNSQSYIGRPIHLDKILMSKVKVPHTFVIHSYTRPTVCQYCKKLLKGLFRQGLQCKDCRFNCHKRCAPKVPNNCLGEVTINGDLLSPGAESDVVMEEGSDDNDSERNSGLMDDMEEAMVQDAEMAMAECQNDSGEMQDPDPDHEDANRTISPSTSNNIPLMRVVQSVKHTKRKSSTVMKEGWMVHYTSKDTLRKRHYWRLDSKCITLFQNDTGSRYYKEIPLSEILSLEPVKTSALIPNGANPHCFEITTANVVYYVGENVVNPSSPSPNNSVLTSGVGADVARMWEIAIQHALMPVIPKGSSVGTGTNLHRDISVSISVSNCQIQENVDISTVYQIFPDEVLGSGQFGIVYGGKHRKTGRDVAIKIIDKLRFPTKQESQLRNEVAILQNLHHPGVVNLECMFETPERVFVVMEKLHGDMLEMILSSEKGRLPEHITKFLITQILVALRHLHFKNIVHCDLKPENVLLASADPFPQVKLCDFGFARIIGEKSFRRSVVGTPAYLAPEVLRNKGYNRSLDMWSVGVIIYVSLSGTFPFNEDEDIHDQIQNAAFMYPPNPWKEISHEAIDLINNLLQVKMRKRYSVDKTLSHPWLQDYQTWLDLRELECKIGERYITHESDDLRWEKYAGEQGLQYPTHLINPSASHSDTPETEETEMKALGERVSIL

[4] = molecular target: Tyrosine-protein kinase Fgr (Homo sapiens, UniProt P09769); test: Inhibition of human FGR assessed as inhibition constant in presence of ATP
[5] = molecular target: T1, Serine/threonine-protein kinase D1; test: Inhibition of human PKCmu in presence of ATP
[6] = In vivo inhibition of PAK4 in nude mouse xenografted with human HCT-116 cells assessed as reduction in phosphorylated GEF-H1 level at 1.1 to 3.3 mg/kg, sc administered for 6 days by ELISA relative to control; format: functional; set-up: scale not given: the % may be the effect or the level left; conditions: dose 1.1-3.3 mg/kg, time 6 day
[7] = Drug exposure in nude mouse xenografted with human HCT-116 cells at 1.1 to 3.3 mg/kg, sc administered for 6 days; format: ADME, organism-based; conditions: in vivo, dose 1.1-3.3 mg/kg, time 6 day, read-out: Drug uptake
HCT-116 = test: Antitumor activity against human HCT-116 cells xenografted in nude mouse assessed as reduction in PKCalpha phosphorylation at S569 residue at 15 to 150 mg/kg/day administered via pump for 18 hrs by Reverse-Phase protein array analysis; format: functional, organism-based; conditions: dose 15-150 mg/kg/day

Sequence of Protein kinase C theta type (Q04759 whole entry, looked up): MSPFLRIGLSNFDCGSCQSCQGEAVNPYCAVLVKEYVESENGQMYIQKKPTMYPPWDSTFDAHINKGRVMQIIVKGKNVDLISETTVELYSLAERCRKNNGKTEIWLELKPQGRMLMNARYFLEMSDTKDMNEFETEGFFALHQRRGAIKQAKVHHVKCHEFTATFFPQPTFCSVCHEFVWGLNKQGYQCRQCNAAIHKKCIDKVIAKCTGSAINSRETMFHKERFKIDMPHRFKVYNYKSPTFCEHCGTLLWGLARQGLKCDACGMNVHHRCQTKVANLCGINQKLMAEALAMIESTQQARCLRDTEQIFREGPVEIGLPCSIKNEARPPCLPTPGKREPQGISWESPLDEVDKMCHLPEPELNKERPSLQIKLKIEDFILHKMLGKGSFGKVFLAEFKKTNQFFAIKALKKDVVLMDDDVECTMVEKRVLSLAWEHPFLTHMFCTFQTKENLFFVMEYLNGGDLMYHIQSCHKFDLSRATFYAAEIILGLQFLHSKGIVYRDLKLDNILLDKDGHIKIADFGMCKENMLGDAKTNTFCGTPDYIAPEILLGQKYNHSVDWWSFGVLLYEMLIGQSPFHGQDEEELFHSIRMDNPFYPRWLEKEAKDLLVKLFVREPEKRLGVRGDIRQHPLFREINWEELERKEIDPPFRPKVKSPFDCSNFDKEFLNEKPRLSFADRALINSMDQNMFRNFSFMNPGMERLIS
Sequence of Tyrosine-protein kinase Fgr (P09769 whole entry): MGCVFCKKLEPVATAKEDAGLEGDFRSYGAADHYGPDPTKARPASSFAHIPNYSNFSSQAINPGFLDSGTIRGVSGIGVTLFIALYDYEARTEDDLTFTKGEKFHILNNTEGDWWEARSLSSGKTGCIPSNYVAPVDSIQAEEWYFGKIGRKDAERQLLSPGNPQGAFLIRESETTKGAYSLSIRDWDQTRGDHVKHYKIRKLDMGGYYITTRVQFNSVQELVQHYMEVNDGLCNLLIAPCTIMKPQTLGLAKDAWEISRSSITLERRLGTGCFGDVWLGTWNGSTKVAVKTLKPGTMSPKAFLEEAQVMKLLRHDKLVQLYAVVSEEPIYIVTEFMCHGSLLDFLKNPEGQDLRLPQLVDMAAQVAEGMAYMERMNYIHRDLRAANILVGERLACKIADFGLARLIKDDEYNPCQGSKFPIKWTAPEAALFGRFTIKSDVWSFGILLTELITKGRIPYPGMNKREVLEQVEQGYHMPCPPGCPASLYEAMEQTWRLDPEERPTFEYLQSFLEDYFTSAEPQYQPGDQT

Structure (SMILES): Cc1nc(Nc2n[nH]c3c2CN(C(=O)N[C@H](CN(C)C)c2ccccc2)C3(C)C)c2sccc2n1 [PF-03758309]
- IC50 (NCI-H716): 11 nM
- IC50 (NCI-H1581): 0.6 nM
- IC50 (NCI-H82): 2.1 nM
- IC50 (HCC827): 9.2 nM
- IC50 (PaTu 8988t): 73 nM
- IC50 (SW1990): 127 nM
- IC50 (HuP-T3): 280 nM
- IC50 (Hs 766): 416 nM
- IC50 (PANC-1): 856 nM
- IC50 (HCC4006): 3.79 nM
- IC50 (NCI-H1395): 7.62 nM
- IC50 (NCI-H2170): 6.04 nM
- IC50 (HCC70): 0.23 nM
- IC50 (BT-549): 0.41 nM
- IC50 (MCF7): 44.6 nM
- IC50 at 3 days [1]: > 1000 nM
- inhibition [2]: 98%
- Ki [3]: 21 nM
- Ki [4]: 15 nM
- IC50 [5]: 21 nM
- Activity [6]: 54%
- concentration at 144 h [7]: 0.14 nM
- Activity (HCT-116): Active
